Assays:
Assay type in all cases: functional, cell-based
Conditions in all cases: HT-1080, light or radiation study
[1] = test system: HT-1080; assay: Inhibition of cell growth after irradiation at UVA dose of 2.6 J/cmE-2 in HT1080 human fibrosarcoma cell line
Procedure, shortened: (§1)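 HT-1080 cells from exponential culture seeded at 5×10⁴ cells/mL in DMEM with 10% FBS and penicillin/streptomycin, and allowed to adhere 18 h. Drug was dissolved in DMSO, diluted in HBSS pH 7.2 and incubated 30 min at 37 °C, 5% CO2. Cells were irradiated with lamps emitting mainly at 365 nm, then given medium for 72 h. Read-out was MTT versus untreated controls, with IC50 by linear regression from three experiments.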

[2] = test system: HT-1080; assay: Inhibition of cell growth after irradiation at UVA dose of 3.2 J/cmE-2 in HT1080 human fibrosarcoma cell line; procedure, shortened: as §1
[3] = test system: HT-1080; assay: Inhibition of cell growth after irradiation at UVA dose of 6.5 J/cmE-2 in HT1080 human fibrosarcoma cell line; procedure, shortened: as §1

Row | Structure (SMILES) | IC50 [1] | IC50 [2] | IC50 [3]
1 | Cc1cc2c(n1C)CCc1cc(S(=O)(=O)c3ccccc3)c(O)nc1-2 | > 20 µM | > 20 µM | 16.4 µM
2 | O=c1ccc2ccc3occc3c2o1 [ANGELICIN] | 15.7 µM | 2.6 µM | 2.5 µM
3 | Cc1cc2c(n1-c1ccccc1)CCc1cc(S(=O)(=O)c3ccccc3)c(O)nc1-2 | 3.6 µM | 2.3 µM | 0.4 µM
4 | Cc1cc2c(n1Cc1ccccc1)CCc1cc(S(=O)(=O)c3ccccc3)c(O)nc1-2 | > 20 µM | 15.1 µM | 1.8 µM
5 | Cc1cc2c(n1Cc1ccccc1)CCc1cc(C(=O)c3ccccc3)c(O)nc1-2 | 14.7 µM | 9 µM | 1.9 µM
6 | Cc1cc2c(n1-c1ccccc1)CCc1cc(C#N)c(O)nc1-2 | > 20 µM | 13.1 µM | 11.1 µM
7 | COc1c2occc2cc2ccc(=O)oc12 [METHOXSALEN] | 7.8 µM | 2.1 µM | 1.5 µM
8 | Cc1cc2c(n1C)CCc1cc(C(=O)c3ccccc3)c(O)nc1-2 | > 20 µM | > 20 µM | > 20 µM
9 | Cc1cc2c(n1-c1ccccc1)CCc1cc(C(=O)c3ccccc3)c(O)nc1-2 | 6.6 µM | 4.6 µM | 1.7 µM
10 | COc1c2ccoc2cc2oc(=O)ccc12 [BERGAPTEN] | 8.5 µM | 1.8 µM | 0.9 µM
